ChEMBL document CHEMBL1140227, “Histone deacetylase inhibitors through click chemistry” (J Med Chem, 2008)

What was measured:
Assay type in all cases: functional
NCI-H522 = assay: Growth inhibition of human NCI-H522 cells at 10 uM relative to control; details: values are per cent of control
Procedure, shortened: (§1)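 Single-dose preliminary screen in the NCI human cancer cell line panel, run by the NIH. Percent inhibition of cell line growth was calculated by comparison with untreated samples.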

T47D = assay: Growth inhibition of human T47D cells at 10 uM relative to control; details: values are per cent of control
Procedure, shortened: (§2)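 Single-dose NCI human tumour cell line screen, run by the NIH. Percent inhibition of cell line growth was calculated by comparison with untreated samples.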

EKVX = assay: Growth inhibition of human EKVX cells at 10 uM relative to control; details: values are per cent of control; procedure, shortened: as §1
OVCAR-3 = assay: Growth inhibition of human OVCAR-3 cells at 10 uM relative to control; details: values are per cent of control; procedure, shortened: as §1
HL-60(TB) = assay: Growth inhibition of human HL-60(TB) cells at 10 uM relative to control; details: read-out: INH
Procedure, shortened: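 Single-dose cell line screen run by the NCI (NIH) in its human cancer cell line panel, which includes the leukemia line HL-60(TB). Percent growth inhibition was calculated by comparison with untreated samples.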

UACC-257 = assay: Growth inhibition of human UACC257 cells at 10 uM relative to control; details: values are per cent of control; procedure, shortened: as §2
K562 = assay: Growth inhibition of human K562 cells at 10 uM relative to control; details: values are per cent of control; procedure, shortened: as §1
SK-MEL-5 = assay: Growth inhibition of human SK-MEL-5 cells at 10 uM relative to control; details: values are per cent of control; procedure, shortened: as §1
MOLT-4 = assay: Growth inhibition of human MOLT4 cells at 10 uM relative to control; details: values are per cent of control; procedure, shortened: as §1
HT-29 = assay: Growth inhibition of human HT-29 cells at 10 uM relative to control; details: values are per cent of control; procedure, shortened: as §1
NCI-H460 = assay: Growth inhibition of human NCI-H460 cells at 10 uM relative to control; details: values are per cent of control; procedure, shortened: as §1
CCRF-CEM = assay: Growth inhibition of human CCRF-CEM cells at 10 uM relative to control; details: values are per cent of control; procedure, shortened: as §1
[1] = Growth inhibition of human RPMI8266 cells at 10 uM relative to control; details: values are per cent of control; procedure, shortened: as §1
786-0 = assay: Growth inhibition of human 786-0 cells at 10 uM relative to control; details: values are per cent of control; procedure, shortened: as §1
OVCAR-8 = assay: Growth inhibition of human OVCAR8 cells at 10 uM relative to control; details: values are per cent of control; procedure, shortened: as §1
BT-549 = assay: Growth inhibition of human BT549 cells at 10 uM relative to control; details: values are per cent of control; procedure, shortened: as §1
[2] = Growth inhibition of human Hs 578T cells at 10 uM relative to control; details: values are per cent of control; procedure, shortened: as §1
CAKI-1 = assay: Growth inhibition of human Caki1 cells at 10 uM relative to control; details: values are per cent of control; procedure, shortened: as §1
TK-10 = assay: Growth inhibition of human TK10 cells at 10 uM relative to control; details: values are per cent of control; procedure, shortened: as §2
NCI/ADR-RES = assay: Growth inhibition of human NCI/ADR-RES cells at 10 uM relative to control; details: values are per cent of control; procedure, shortened: as §1
NCI-H322M = assay: Growth inhibition of human NCI-H322M cells at 10 uM relative to control; details: values are per cent of control; procedure, shortened: as §1
SK-MEL-2 = assay: Growth inhibition of human SK-MEL-2 cells at 10 uM relative to control; details: values are per cent of control; procedure, shortened: as §1
LOX IMVI = assay: Growth inhibition of human LOXIMVI cells at 10 uM relative to control; details: values are per cent of control; procedure, shortened: as §1
IGROV-1 = assay: Growth inhibition of human IGROV1 cells at 10 uM relative to control; details: values are per cent of control; procedure, shortened: as §1
Malme-3M = assay: Growth inhibition of human MALME-3M cells at 10 uM relative to control; details: values are per cent of control; procedure, shortened: as §1
OVCAR-4 = assay: Growth inhibition of human OVCAR4 cells at 10 uM relative to control; details: values are per cent of control; procedure, shortened: as §1
SF-295 = assay: Growth inhibition of human SF295 cells at 10 uM relative to control; details: values are per cent of control; procedure, shortened: as §1
UO-31 = assay: Growth inhibition of human UO31 cells at 10 uM relative to control; details: values are per cent of control; procedure, shortened: as §2
SW-620 = assay: Growth inhibition of human SW620 cells at 10 uM relative to control; details: values are per cent of control; procedure, shortened: as §2
OVCAR-5 = assay: Growth inhibition of human OVCAR5 cells at 10 uM relative to control; details: values are per cent of control; procedure, shortened: as §1
NCI-H226 = assay: Growth inhibition of human NCI-H226 cells at 10 uM relative to control; details: values are per cent of control; procedure, shortened: as §1
U-251 = assay: Growth inhibition of human U251 cells at 10 uM relative to control; details: values are per cent of control; procedure, shortened: as §2
HCT-116 = assay: Growth inhibition of human HCT116 cells at 10 uM relative to control; details: values are per cent of control; procedure, shortened: as §1
SN12C = assay: Growth inhibition of human SN12C cells at 10 uM relative to control; details: values are per cent of control; procedure, shortened: as §1
COLO 205 = assay: Growth inhibition of human COLO205 cells at 10 uM relative to control; details: values are per cent of control; procedure, shortened: as §1
PC-3 = assay: Growth inhibition of human PC3 cells at 10 uM relative to control; details: values are per cent of control; procedure, shortened: as §1
HCC 2998 = assay: Growth inhibition of human HCC2998 cells at 10 uM relative to control; details: values are per cent of control; procedure, shortened: as §1
MCF7 = assay: Growth inhibition of human MCF7 cells at 10 uM relative to control; details: values are per cent of control; procedure, shortened: as §1
MDA-MB-468 = assay: Growth inhibition of human MDA-MB-468 cells at 10 uM relative to control; details: values are per cent of control; procedure, shortened: as §1
SK-OV-3 = assay: Growth inhibition of human SKOV3 cells at 10 uM relative to control; details: values are per cent of control; procedure, shortened: as §1
NCI-H23 = assay: Growth inhibition of human NCI-H23 cells at 10 uM relative to control; details: values are per cent of control; procedure, shortened: as §1
SNB-75 = assay: Growth inhibition of human SNB75 cells at 10 uM relative to control; details: values are per cent of control; procedure, shortened: as §2
SNB-19 = assay: Growth inhibition of human SNB19 cells at 10 uM relative to control; details: values are per cent of control; procedure, shortened: as §1
A549 = assay: Growth inhibition of human A549 cells at 10 uM relative to control; details: values are per cent of control; procedure, shortened: as §1
MDA-MB-435 = assay: Growth inhibition of human MDA-MB-435 cells at 10 uM relative to control; details: values are per cent of control; procedure, shortened: as §1
HCT-15 = assay: Growth inhibition of human HCT15 cells at 10 uM relative to control; details: values are per cent of control; procedure, shortened: as §1
A498 = assay: Growth inhibition of human A498 cells at 10 uM relative to control; details: values are per cent of control; procedure, shortened: as §1
MDA-MB-231 = assay: Growth inhibition of human MDA-MB-231 cells at 10 uM relative to control; details: values are per cent of control; procedure, shortened: as §1
cells = details: Homo sapiens, Cancer cell lines
UACC-62 = assay: Growth inhibition of human UACC62 cells at 10 uM relative to control; details: values are per cent of control; procedure, shortened: as §2
SF-268 = assay: Growth inhibition of human SF268 cells at 10 uM relative to control; details: values are per cent of control; procedure, shortened: as §1
M14 = assay: Growth inhibition of human M14 cells at 10 uM relative to control; details: values are per cent of control; procedure, shortened: as §1
ACHN = assay: Growth inhibition of human ACHN cells at 10 uM relative to control; details: values are per cent of control; procedure, shortened: as §1
DU-145 = assay: Growth inhibition of human DU145 cells at 10 uM relative to control; details: values are per cent of control; procedure, shortened: as §1
SK-MEL-28 = assay: Growth inhibition of human SK-MEL-28 cells at 10 uM relative to control; details: values are per cent of control; procedure, shortened: as §1
HOP-62 = assay: Growth inhibition of human HOP62 cells at 10 uM relative to control; details: values are per cent of control; procedure, shortened: as §1
KM12 = assay: Growth inhibition of human KM12 cells at 10 uM relative to control; details: values are per cent of control; procedure, shortened: as §1
SF-539 = assay: Growth inhibition of human SF539 cells at 10 uM relative to control; details: values are per cent of control; procedure, shortened: as §1

`O=C(NO)c1cn(C/C=C/c2ccccc2)nn1` gave a growth, % of control at 10 µM (NCI-H522) of 92.5%, a growth, % of control at 10 µM (T47D) of 97.8% and a growth, % of control at 10 µM (EKVX) of 89.9%. For the same molecule, the growth, % of control at 10 µM (OVCAR-3) was 97.1%, the growth, % of control at 10 µM (HL-60(TB)) was 94.5% and the growth, % of control at 10 µM (UACC-257) was 125%. The growth, % of control at 10 µM (K562) was 119%, the growth, % of control at 10 µM (SK-MEL-5) was 148% and the growth, % of control at 10 µM (MOLT-4) was 79.6%. The growth, % of control at 10 µM (HT-29) was 104%, the growth, % of control at 10 µM (NCI-H460) was 131% and the growth, % of control at 10 µM (CCRF-CEM) was 61%. For the same molecule, the growth, % of control at 10 µM [1] was 94.5%, the growth, % of control at 10 µM (786-0) was 132% and the growth, % of control at 10 µM (OVCAR-8) was 106%. For the same molecule, the growth, % of control at 10 µM (BT-549) was 107%, the growth, % of control at 10 µM [2] was 95.5% and the growth, % of control at 10 µM (CAKI-1) was 95%. It also gave a growth, % of control at 10 µM (TK-10) of 130%, a growth, % of control at 10 µM (NCI/ADR-RES) of 107% and a growth, % of control at 10 µM (NCI-H322M) of 109%. For the same molecule, the growth, % of control at 10 µM (SK-MEL-2) was 95.7%, the growth, % of control at 10 µM (LOX IMVI) was 90.2% and the growth, % of control at 10 µM (IGROV-1) was 89.4%. The growth, % of control at 10 µM (Malme-3M) was 110%, the growth, % of control at 10 µM (OVCAR-4) was 94.3% and the growth, % of control at 10 µM (SF-295) was 108%. For the same molecule, the growth, % of control at 10 µM (UO-31) was 72.7%, the growth, % of control at 10 µM (SW-620) was 98.4% and the growth, % of control at 10 µM (OVCAR-5) was 104%. For the same molecule, the growth, % of control at 10 µM (NCI-H226) was 91.1%, the growth, % of control at 10 µM (U-251) was 90.1% and the growth, % of control at 10 µM (HCT-116) was 100%. The growth, % of control at 10 µM (SN12C) was 95.3%, the growth, % of control at 10 µM (COLO 205) was 133% and the growth, % of control at 10 µM (PC-3) was 77.6%. For the same molecule, the growth, % of control at 10 µM (HCC 2998) was 105%, the growth, % of control at 10 µM (MCF7) was 122% and the growth, % of control at 10 µM (MDA-MB-468) was 105%. For the same molecule, the growth, % of control at 10 µM (SK-OV-3) was 107%, the growth, % of control at 10 µM (NCI-H23) was 104% and the growth, % of control at 10 µM (SNB-75) was 79.8%. For the same molecule, the growth, % of control at 10 µM (SNB-19) was 94.9%, the growth, % of control at 10 µM (A549) was 107% and the growth, % of control at 10 µM (MDA-MB-435) was 103%. It also gave a growth, % of control at 10 µM (HCT-15) of 98.8%, a growth, % of control at 10 µM (A498) of 95.2% and a growth, % of control at 10 µM (MDA-MB-231) of 96.1%. The inhibition at 10 µM (cells) was > 95%, the growth, % of control at 10 µM (UACC-62) was 102% and the growth, % of control at 10 µM (SF-268) was 92.8%. It also gave a growth, % of control at 10 µM (M14) of 106%, a growth, % of control at 10 µM (ACHN) of 101% and a growth, % of control at 10 µM (DU-145) of 167%. It also gave a growth, % of control at 10 µM (SK-MEL-28) of 104%, a growth, % of control at 10 µM (HOP-62) of 92.4% and a growth, % of control at 10 µM (KM12) of 104%. The growth, % of control at 10 µM (SF-539) was 135%.
